# Test results from ChEMBL document CHEMBL1671716, “Antimicrobial susceptibility patterns for recent clinical isolates of anaerobic bacteria in South Korea” (2010).
# Experiments:
# [1] = system: Bacteroides caccae; experiment: Antimicrobial activity against Bacteroides caccae after 48 hrs by agar dilution method; format: functional
# Method in brief: (§1)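 MICs on clinical anaerobe isolates by the CLSI agar dilution method. Inoculum of 10^5 CFU applied with a Steers replicator. Plates incubated 48 h at 37°C in an anaerobic chamber.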
# [2] = system: Bacteroides fragilis; experiment: Antimicrobial activity against Bacteroides fragilis assessed as percent susceptible isolates after 48 hrs by agar dilution method; format: functional
# [3] = system: Bacteroides fragilis; experiment: Antimicrobial activity against Bacteroides fragilis assessed as percent resistant isolates after 48 hrs by agar dilution method; format: functional
# Method in brief: (§2)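 CLSI agar dilution on recent Korean clinical anaerobe isolates. Inoculum 10^5 CFU per spot by replicator. Plates incubated in an anaerobic chamber at 37°C for 48 h. For piperacillin plus tazobactam, tazobactam was held constant at 4 μg/ml. Resistance and susceptibility rates derived from MICs.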
# [4] = system: Bacteroides thetaiotaomicron; experiment: Antimicrobial activity against Bacteroides thetaiotaomicron assessed as percent resistant isolates after 48 hrs by agar dilution method; format: functional; method in brief: as §2
# [5] = system: Bacteroides caccae; experiment: Antimicrobial activity against Bacteroides caccae assessed as percent susceptible isolates after 48 hrs by agar dilution method; format: functional
# [6] = system: Bacteroides caccae; experiment: Antimicrobial activity against Bacteroides caccae assessed as percent resistant isolates after 48 hrs by agar dilution method; format: functional; method in brief: as §2
# [7] = system: Parabacteroides distasonis; experiment: Antimicrobial activity against Bacteroides distasonis assessed as percent susceptible isolates after 48 hrs by agar dilution method; format: functional
# [8] = system: Phocaeicola vulgatus; experiment: Antimicrobial activity against Bacteroides vulgatus assessed as percent susceptible isolates after 48 hrs by agar dilution method; format: functional
# [9] = system: Bacteroides ovatus; experiment: Antimicrobial activity against Bacteroides ovatus assessed as percent susceptible isolates after 48 hrs by agar dilution method; format: functional
# [10] = system: Bacteroides ovatus; experiment: Antimicrobial activity against Bacteroides ovatus assessed as percent resistant isolates after 48 hrs by agar dilution method; format: functional; method in brief: as §2
# [11] = system: Hoylesella oralis; experiment: Antimicrobial activity against Prevotella oralis after 48 hrs by agar dilution method; format: functional
# Method in brief: (§3)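 CLSI agar dilution (M11-A7); inoculum 10^5 CFU applied by replicator; plates incubated anaerobically 48 h at 37°C. For piperacillin-tazobactam, tazobactam held constant at 4 μg/ml.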
# [12] = system: Prevotella intermedia; experiment: Antimicrobial activity against Prevotella intermedia assessed as percent susceptible isolates after 48 hrs by agar dilution method; format: functional; method in brief: as §3
# [13] = system: Prevotella intermedia; experiment: Antimicrobial activity against Prevotella intermedia assessed as percent resistant isolates after 48 hrs by agar dilution method; format: functional; method in brief: as §2
# [14] = system: Prevotella bivia; experiment: Antimicrobial activity against Prevotella bivia assessed as percent susceptible isolates after 48 hrs by agar dilution method; format: functional; method in brief: as §3
# [15] = system: Prevotella bivia; experiment: Antimicrobial activity against Prevotella bivia assessed as percent resistant isolates after 48 hrs by agar dilution method; format: functional; method in brief: as §2
# [16] = system: Prevotella buccae; experiment: Antimicrobial activity against Prevotella buccae assessed as percent susceptible isolates after 48 hrs by agar dilution method; format: functional, Segatella buccae; method in brief: as §3
# [17] = system: Hoylesella oralis; experiment: Antimicrobial activity against Prevotella oralis assessed as percent resistant isolates after 48 hrs by agar dilution method; format: functional; method in brief: as §2
# [18] = system: Peptostreptococcus anaerobius; experiment: Antimicrobial activity against Peptostreptococcus anaerobius assessed as percent susceptible isolates after 48 hrs by agar dilution method; format: functional; method in brief: as §2
# [19] = system: Parvimonas micra; experiment: Antimicrobial activity against Peptostreptococcus micros assessed as percent susceptible isolates after 48 hrs by agar dilution method; format: functional; method in brief: as §2
# [20] = system: Anaerococcus prevotii; experiment: Antimicrobial activity against Anaerococcus prevotii after 48 hrs by agar dilution method; format: functional; method in brief: as §1
# [21] = system: Anaerococcus prevotii; experiment: Antimicrobial activity against Anaerococcus prevotii assessed as percent resistant isolates after 48 hrs by agar dilution method; format: functional; method in brief: as §2
# [22] = system: Peptoniphilus asaccharolyticus; experiment: Antimicrobial activity against Peptoniphilus asaccharolyticus after 48 hrs by agar dilution method; format: functional; method in brief: as §3
# [23] = system: Peptoniphilus asaccharolyticus; experiment: Antimicrobial activity against Peptoniphilus asaccharolyticus assessed as percent susceptible isolates after 48 hrs by agar dilution method; format: functional; method in brief: as §3
# [24] = system: Peptoniphilus asaccharolyticus; experiment: Antimicrobial activity against Peptoniphilus asaccharolyticus assessed as percent resistant isolates after 48 hrs by agar dilution method; format: functional; method in brief: as §2
# [25] = system: Finegoldia magna; experiment: Antimicrobial activity against Finegoldia magna after 48 hrs by agar dilution method; format: functional; method in brief: as §3
# [26] = system: Finegoldia magna; experiment: Antimicrobial activity against Finegoldia magna assessed as percent susceptible isolates after 48 hrs by agar dilution method; format: functional; method in brief: as §3
# [27] = system: Finegoldia magna; experiment: Antimicrobial activity against Finegoldia magna assessed as percent resistant isolates after 48 hrs by agar dilution method; format: functional; method in brief: as §2
# [28] = system: Schaalia odontolytica; experiment: Antimicrobial activity against Actinomyces odontolyticus assessed as percent susceptible isolates after 48 hrs by agar dilution method; format: functional
# [29] = system: Schaalia meyeri; experiment: Antimicrobial activity against Actinomyces meyeri after 48 hrs by agar dilution method; format: functional; method in brief: as §1
# [30] = system: Schaalia meyeri; experiment: Antimicrobial activity against Actinomyces meyeri assessed as percent susceptible isolates after 48 hrs by agar dilution method; format: functional
# [31] = system: Schaalia meyeri; experiment: Antimicrobial activity against Actinomyces meyeri assessed as percent resistant isolates after 48 hrs by agar dilution method; format: functional; method in brief: as §2
# [32] = system: Actinomyces naeslundii; experiment: Antimicrobial activity against Actinomyces naeslundii after 48 hrs by agar dilution method; format: functional; method in brief: as §1
# [33] = system: Actinomyces naeslundii; experiment: Antimicrobial activity against Actinomyces naeslundii assessed as percent susceptible isolates after 48 hrs by agar dilution method; format: functional
# [34] = system: Actinomyces naeslundii; experiment: Antimicrobial activity against Actinomyces naeslundii assessed as percent resistant isolates after 48 hrs by agar dilution method; format: functional; method in brief: as §2
# [35] = system: Bifidobacterium adolescentis; experiment: Antimicrobial activity against Bifidobacterium adolescentis after 48 hrs by agar dilution method; format: functional; method in brief: as §1
# [36] = system: Bifidobacterium adolescentis; experiment: Antimicrobial activity against Bifidobacterium adolescentis assessed as percent susceptible isolates after 48 hrs by agar dilution method; format: functional
# [37] = system: Bifidobacterium adolescentis; experiment: Antimicrobial activity against Bifidobacterium adolescentis assessed as percent resistant isolates after 48 hrs by agar dilution method; format: functional; method in brief: as §2
# [38] = system: Bifidobacterium sp.; experiment: Antimicrobial activity against Bifidobacterium sp. assessed as percent resistant isolates after 48 hrs by agar dilution method; format: functional; method in brief: as §2
# [39] = system: Eggerthella lenta; experiment: Antimicrobial activity against Eubacterium lentum assessed as percent resistant isolates after 48 hrs by agar dilution method; format: functional; method in brief: as §2
# [40] = system: Eubacterium sp.; experiment: Antimicrobial activity against Eubacterium sp. after 48 hrs by agar dilution method; format: functional; method in brief: as §3
# [41] = system: Bacteroides fragilis; experiment: Antimicrobial activity against Bacteroides fragilis after 48 hrs by agar dilution method; format: functional; method in brief: as §1
# [42] = system: Bacteroides thetaiotaomicron; experiment: Antimicrobial activity against Bacteroides thetaiotaomicron after 48 hrs by agar dilution method; format: functional; method in brief: as §1
# [43] = system: Prevotella bivia; experiment: Antimicrobial activity against Prevotella bivia after 48 hrs by agar dilution method; format: functional; method in brief: as §3
# [44] = system: Prevotella buccae; experiment: Antimicrobial activity against Prevotella buccae after 48 hrs by agar dilution method; format: functional; conditions: Segatella buccae; method in brief: as §3
# [45] = system: Fusobacterium varium; experiment: Antimicrobial activity against Fusobacterium varium after 48 hrs by agar dilution method; format: functional; method in brief: as §3
# [46] = system: Fusobacterium mortiferum; experiment: Antimicrobial activity against Fusobacterium mortiferum after 48 hrs by agar dilution method; format: functional; method in brief: as §3
# [47] = system: Clostridioides difficile; experiment: Antimicrobial activity against Clostridium difficile after 48 hrs by agar dilution method; format: functional
# [48] = system: Clostridioides difficile; experiment: Antimicrobial activity against Clostridium difficile assessed as percent susceptible isolates after 48 hrs by agar dilution method; format: functional
# [49] = system: Clostridioides difficile; experiment: Antimicrobial activity against Clostridium difficile assessed as percent resistant isolates after 48 hrs by agar dilution method; format: functional
smiles,measurement,setting,value
COc1c(N2C[C@@H]3CCCN[C@@H]3C2)c(F)cc2c(=O)c(C(=O)O)cn(C3CC3)c12 [MOXIFLOXACIN],MIC50,[1],2 µg/mL
same,MIC90,[1],16 µg/mL
same,Activity,[2],84%
same,Activity,[3],11%
same,Activity,[4],18%
same,Activity,[5],72%
same,Activity,[6],18%
same,Activity,[7],72%
same,Activity,[8],72%
same,Activity,[9],72%
same,Activity,[10],18%
same,MIC50,[11],2 µg/mL
same,MIC90,[11],8 µg/mL
same,Activity,[12],100%
same,Activity,[13],0%
same,Activity,[14],56%
same,Activity,[15],11%
same,Activity,[16],56%
same,Activity,[17],11%
same,Activity,[18],92%
same,Activity,[19],8%
same,MIC50,[20],0.25 µg/mL
same,MIC90,[20],8 µg/mL
same,Activity,[21],13%
same,MIC50,[22],0.25 µg/mL
same,MIC90,[22],2 µg/mL
same,Activity,[23],100%
same,Activity,[24],0%
same,MIC50,[25],0.5 µg/mL
same,MIC90,[25],8 µg/mL
same,Activity,[26],60%
same,Activity,[27],27%
same,Activity,[28],92%
same,MIC50,[29],1 µg/mL
same,MIC90,[29],2 µg/mL
same,Activity,[30],92%
same,Activity,[31],0%
same,MIC50,[32],1 µg/mL
same,MIC90,[32],2 µg/mL
same,Activity,[33],92%
same,Activity,[34],0%
same,MIC50,[35],1 µg/mL
same,MIC90,[35],2 µg/mL
same,Activity,[36],92%
same,Activity,[37],15%
same,Activity,[38],0%
same,Activity,[39],0%
same,MIC50,[40],1 µg/mL
same,MIC90,[40],2 µg/mL
CCC[C@@H]1C[C@@H](C(=O)N[C@@H]([C@H]2O[C@H](SC)[C@H](O)[C@@H](O)[C@H]2O)[C@H](C)Cl)N(C)C1 [CLINDAMYCIN],MIC50,[41],0.5 µg/mL
same,MIC90,[41],> 128 µg/mL
same,MIC50,[42],> 128 µg/mL
same,MIC90,[42],> 128 µg/mL
same,MIC50,[1],> 128 µg/mL
same,MIC90,[1],> 128 µg/mL
same,Activity,[2],67%
same,Activity,[3],33%
same,Activity,[4],68%
same,Activity,[5],16%
same,Activity,[6],68%
same,Activity,[7],16%
same,Activity,[8],16%
same,Activity,[9],16%
same,Activity,[10],68%
same,MIC50,[43],≤ 0.06 µg/mL
same,MIC90,[43],128 µg/mL
same,MIC50,[44],≤ 0.06 µg/mL
same,MIC90,[44],128 µg/mL
same,MIC50,[11],≤ 0.06 µg/mL
same,MIC90,[11],128 µg/mL
same,Activity,[12],100%
same,Activity,[13],0%
same,Activity,[14],50%
same,Activity,[16],50%
same,MIC,[45],0.06 µg/mL
same,MIC,[46],0.06 µg/mL
same,Activity,[18],77%
same,Activity,[19],23%
same,MIC50,[20],2 µg/mL
same,MIC90,[20],128 µg/mL
same,Activity,[21],40%
same,MIC50,[22],0.125 µg/mL
same,MIC90,[22],32 µg/mL
same,Activity,[23],67%
same,Activity,[24],33%
same,MIC50,[25],0.25 µg/mL
same,MIC90,[25],64 µg/mL
same,Activity,[26],73%
same,Activity,[27],13%
same,MIC50,[47],64 µg/mL
same,MIC90,[47],128 µg/mL
same,Activity,[48],8%
same,Activity,[49],83%
same,Activity,[28],85%
same,MIC,[29],0.06 µg/mL
same,MIC50,[29],0.06 µg/mL
same,MIC90,[29],> 128 µg/mL
same,Activity,[30],85%
same,Activity,[31],15%
same,MIC,[32],0.06 µg/mL
same,MIC50,[32],0.06 µg/mL
same,MIC90,[32],> 128 µg/mL
same,Activity,[33],85%
same,Activity,[34],15%
same,MIC,[35],0.06 µg/mL
same,MIC50,[35],0.06 µg/mL
same,MIC90,[35],> 128 µg/mL
same,Activity,[36],85%
same,Activity,[37],8%
same,Activity,[38],15%
same,Activity,[39],15%
same,MIC,[40],0.06 µg/mL
same,MIC50,[40],0.06 µg/mL
same,MIC90,[40],> 128 µg/mL
